Experimental data: ChEMBL document CHEMBL1143121, “Is adamantane a suitable substituent to pre-organize the acid orientation in E-selectin antagonists?” (Bioorg Med Chem, 2008)

These molecules were tested against T1, E-selectin (Homo sapiens, UniProt P16581) (assay: Binding affinity to E-selectin).
T1 sequence (P16581 whole entry): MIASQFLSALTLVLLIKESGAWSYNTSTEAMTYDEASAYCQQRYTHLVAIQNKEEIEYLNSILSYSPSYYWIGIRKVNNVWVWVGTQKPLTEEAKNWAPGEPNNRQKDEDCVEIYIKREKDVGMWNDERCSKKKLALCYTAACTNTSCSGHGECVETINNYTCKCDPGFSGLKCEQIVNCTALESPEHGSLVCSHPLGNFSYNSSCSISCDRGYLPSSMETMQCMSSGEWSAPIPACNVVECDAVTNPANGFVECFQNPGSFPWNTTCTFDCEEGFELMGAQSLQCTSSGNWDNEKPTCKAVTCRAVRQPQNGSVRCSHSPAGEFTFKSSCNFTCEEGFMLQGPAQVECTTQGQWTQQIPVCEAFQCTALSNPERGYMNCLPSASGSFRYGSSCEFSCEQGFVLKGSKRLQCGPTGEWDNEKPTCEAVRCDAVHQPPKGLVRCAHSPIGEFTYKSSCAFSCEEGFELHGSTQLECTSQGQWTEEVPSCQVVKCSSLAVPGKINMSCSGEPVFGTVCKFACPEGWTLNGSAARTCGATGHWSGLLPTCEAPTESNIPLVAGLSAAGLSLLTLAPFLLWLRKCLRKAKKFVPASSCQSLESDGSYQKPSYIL
In short: (§1)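 Competitive binding ELISA against E-selectin, run by a previously published procedure. A reference antagonist was included in the assay for relative comparison. The acid test compounds were purified by size exclusion chromatography to remove traces of polyanionic ion-exchange resin that could give false positives.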

| Structure (SMILES) | IC50 |
| --- | --- |
| CC(=O)N[C@@H]1[C@@H](O[C@@H]2O[C@@H](C)[C@@H](O)[C@@H](O)[C@@H]2O)[C@H](O[C@@H]2O[C@H](CO)[C@H](O)[C@H](O[C@]3(C(=O)O)C[C@H](O)[C@@H](NC(C)=O)[C@H]([C@H](O)[C@H](O)CO)O3)[C@H]2O)[C@@H](CO)O[C@H]1O | 1000 µM |
| CC(=O)N[C@H]1[C@H]([C@H](O)[C@H](O)CO)O[C@@](O[C@H]2[C@@H](O)[C@@H](CO)O[C@@H](O[C@@H]3CCCC[C@H]3O[C@@H]3O[C@@H](C)[C@@H](O)[C@@H](O)[C@@H]3O)[C@@H]2O)(C(=O)O)C[C@@H]1O | 600 µM |

What follows are molecules tested against T2, E-selectin (Homo sapiens) (UniProt P16581) (assay: Binding affinity to E-selectin relative to (2S,4S,5R,6R)-5-acetamido-2-((2R,3S,4S,5R,6R)-3,5-dihydroxy-2-(hydroxymethyl)-6-((1R,2R)-2-((2S,3S,4R,5S,6S)-3,4,5-trihydroxy-6-methyl-tetrahydro-2H-pyran-2-yloxy)cyclohexyloxy)-tetrahydro-2H-pyran-4-yloxy)-4-hydroxy-6-((1R,2R)-1,2,3-trihydroxypropyl)-tetrahydro-2H-pyran-2-carboxylic acid).
T2 sequence (whole entry): T1 sequence (P16581 whole entry)
In short: as §1

| Structure (SMILES) | Activity |
| --- | --- |
| C[C@@H]1O[C@@H](O[C@@H]2CCCC[C@H]2O[C@@H]2O[C@H](CO)[C@H](O)[C@H](O[C@@H](Cc3ccccc3)C(=O)O)[C@H]2O)[C@@H](O)[C@H](O)[C@@H]1O | 0.6 |
| C[C@H](O[C@H]1[C@@H](O)[C@@H](CO)O[C@@H](O[C@@H]2CCCC[C@H]2O[C@@H]2O[C@@H](C)[C@@H](O)[C@@H](O)[C@@H]2O)[C@@H]1O)C(=O)O | 2.4 |
| C[C@@H]1O[C@@H](O[C@@H]2CCCC[C@H]2O[C@@H]2O[C@H](CO)[C@H](O)[C@H](O[C@H](CC3CCCCC3)C(=O)O)[C@H]2O)[C@@H](O)[C@H](O)[C@@H]1O | > 10 |
| C[C@@H]1O[C@@H](O[C@@H]2CCCC[C@H]2O[C@@H]2O[C@H](CO)[C@H](O)[C@H](O[C@H](Cc3ccccc3)C(=O)O)[C@H]2O)[C@@H](O)[C@H](O)[C@@H]1O | > 10 |
| C[C@@H]1O[C@@H](O[C@@H]2CCCC[C@H]2O[C@@H]2O[C@H](CO)[C@H](O)[C@H](OCC(=O)O)[C@H]2O)[C@@H](O)[C@H](O)[C@@H]1O | > 10 |
| C[C@@H]1O[C@@H](O[C@@H]2CCCC[C@H]2O[C@@H]2O[C@H](CO)[C@H](O)[C@H](O[C@@H](CC34CC5CC(CC(C5)C3)C4)C(=O)O)[C@H]2O)[C@@H](O)[C@H](O)[C@@H]1O | 0.32 |
| C[C@@H]1O[C@@H](O[C@@H]2CCCC[C@H]2O[C@@H]2O[C@H](CO)[C@H](O)[C@H](O[C@@H](CC3CCCCC3)C(=O)O)[C@H]2O)[C@@H](O)[C@H](O)[C@@H]1O | 0.15 |
| C[C@@H]1O[C@@H](O[C@@H]2CCCC[C@H]2O[C@@H]2O[C@H](CO)[C@H](O)[C@H](O[C@H](CC34CC5CC(CC(C5)C3)C4)C(=O)O)[C@H]2O)[C@@H](O)[C@H](O)[C@@H]1O | > 10 |
| C[C@@H]1O[C@@H](O[C@@H]2CCCC[C@H]2O[C@@H]2O[C@H](CO)[C@H](O)[C@H](O[C@H](C)C(=O)O)[C@H]2O)[C@@H](O)[C@H](O)[C@@H]1O | > 10 |
